Test results from ChEMBL document CHEMBL4689842, “EUbOPEN Chemogenomics Library wave 1” (2021).

What was measured:
Format in all cases: toxicity, cell-based
[1] = tested on: U2OS; test: Incucyte cell viability with U2OS; settings: human, 10 µM, compound concentration 10 uM; also: filed as whole numbers so only -1 and 0 and 1 occur
[2] = tested on: Fibroblast; test: Multiplex assay against human fibroblast
Outline: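 Phenotypes for tubulin, mitochondrial mass and membrane permeability are expressed as per cents of healthy-nucleus cells. Cells were stained live at seeding with Hoechst33342, BioTracker Green Microtubule Cytoskeleton Dye, MitoTracker Red and Annexin V Alexa Fluor 680, then imaged after compound addition on a CQ1 microscope at 37°C and 5% CO2. Machine-learning gating in CellPathfinder separated Hoechst high-intensity objects from normal cells, divided normal cells by nuclear state (healthy, pyknosed, fragmented) and divided pyknosed cells into mitotic or apoptotic.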

[3] = tested on: HEK-293T; test: Incucyte cell viability with HEK293T; settings: human, 10 µM, compound concentration 10 uM; also: filed as whole numbers so only -1 and 0 and 1 occur
[4] = 0 h, replicate number 2, timepoint 0 hours
[5] = 6 h, replicate number 1, timepoint 6 hours
[6] = 12 h, replicate number 1, timepoint 12 hours
[7] = 18 h, replicate number 1, timepoint 18 hours
[8] = 24 h, replicate number 1, timepoint 24 hours
[9] = 12 h, 1 µM, compound concentration 1 uM, replicate 1
[10] = 12 h, 1 µM, compound concentration 1 uM, replicate 2
[11] = 12 h, 10 µM, compound concentration 10 uM, replicate 1
[12] = 12 h, 10 µM, compound concentration 10 uM, replicate 2
[13] = 24 h, 1 µM, compound concentration 1 uM, replicate 1
[14] = 24 h, 1 µM, compound concentration 1 uM, replicate 2
[15] = 24 h, 10 µM, compound concentration 10 uM, replicate 1
[16] = 24 h, 10 µM, compound concentration 10 uM, replicate 2

CC[C@@H]1C(=O)N(C)c2cnc(Nc3ccc(C(=O)NC4CCN(C)CC4)cc3OC)nc2N1C1CCCC1 [BI-2536] was tested, and the “Growth Rate” value [1, 4] was 0, the “Growth Rate” value [1, 5] was 0 and the “Growth Rate” value [1, 6] was 0. The “Growth Rate” value [1, 7] was 0, the “Growth Rate” value ([1]; 18 h, replicate number 2, timepoint 18 hours) was 1 and the “Growth Rate” value [1, 8] was 0. The “Growth Rate” value ([1]; 24 h, replicate number 2, timepoint 24 hours) was 1, the “Population Apoptotic (%)” value [2, 9] was 82% and the “Population Fragmented Nuclei (%)” value [2, 9] was 37%. For the same compound, the “Population Healthy Nuclei (%)” value [2, 9] was 51%, the “Population Hoechst High Intensity Objects (%)” value [2, 9] was 13% and the “Population Membrane Permeable-Phenotype (%)” value [2, 9] was 6%. For the same compound, the “Population Mitotic Cells (%)” value [2, 9] was 17%, the “Population Normal (%)” value [2, 9] was 86% and the “Population Pyknosed Nuclei (%)” value [2, 9] was 11%. For the same compound, the “Population Tubulin-Different-Phenotype (%)” value [2, 9] was 10%, the “Total Cell Count” value [2, 9] was 236 and the “Population Apoptotic (%)” value [2, 10] was 100%. For the same compound, the “Population Fragmented Nuclei (%)” value [2, 10] was 60%, the “Population Healthy Nuclei (%)” value [2, 10] was 35% and the “Population Hoechst High Intensity Objects (%)” value [2, 10] was 51%. For the same compound, the “Population Membrane Permeable-Phenotype (%)” value [2, 10] was 0%, the “Population Mitochondria Different-Phenotype (%)” value [2, 10] was 5% and the “Population Mitotic Cells (%)” value [2, 10] was 0%. The “Population Normal (%)” value [2, 10] was 48%, the “Population Pyknosed Nuclei (%)” value [2, 10] was 4% and the “Population Tubulin-Different-Phenotype (%)” value [2, 10] was 0%. For the same compound, the “Total Cell Count” value [2, 10] was 98, the “Population Fragmented Nuclei (%)” value [2, 11] was 38% and the “Population Healthy Nuclei (%)” value [2, 11] was 50%. For the same compound, the “Population Hoechst High Intensity Objects (%)” value [2, 11] was 22%, the “Population Membrane Permeable-Phenotype (%)” value [2, 11] was 2% and the “Population Mitochondria Different-Phenotype (%)” value [2, 11] was 7%. For the same compound, the “Population Mitotic Cells (%)” value [2, 11] was 19%, the “Population Normal (%)” value [2, 11] was 77% and the “Population Pyknosed Nuclei (%)” value [2, 11] was 11%. For the same compound, the “Population Tubulin-Different-Phenotype (%)” value [2, 11] was 31%, the “Total Cell Count” value [2, 11] was 347 and the “Population Apoptotic (%)” value [2, 12] was 80%. For the same compound, the “Population Fragmented Nuclei (%)” value [2, 12] was 50%, the “Population Healthy Nuclei (%)” value [2, 12] was 41% and the “Population Hoechst High Intensity Objects (%)” value [2, 12] was 26%. For the same compound, the “Population Membrane Permeable-Phenotype (%)” value [2, 12] was 3%, the “Population Mitochondria Different-Phenotype (%)” value [2, 12] was 25% and the “Population Mitotic Cells (%)” value [2, 12] was 20%. The “Population Normal (%)” value [2, 12] was 73%, the “Population Pyknosed Nuclei (%)” value [2, 12] was 7% and the “Population Tubulin-Different-Phenotype (%)” value [2, 12] was 62%. For the same compound, the “Total Cell Count” value [2, 12] was 89, the “Population Apoptotic (%)” value [2, 13] was 80% and the “Population Fragmented Nuclei (%)” value [2, 13] was 33%. The “Population Healthy Nuclei (%)” value [2, 13] was 53%, the “Population Hoechst High Intensity Objects (%)” value [2, 13] was 18% and the “Population Membrane Permeable-Phenotype (%)” value [2, 13] was 3%. For the same compound, the “Population Mitochondria Different-Phenotype (%)” value [2, 13] was 8%, the “Population Mitotic Cells (%)” value [2, 13] was 20% and the “Population Normal (%)” value [2, 13] was 81%. For the same compound, the “Population Pyknosed Nuclei (%)” value [2, 13] was 13%, the “Population Tubulin-Different-Phenotype (%)” value [2, 13] was 6% and the “Total Cell Count” value [2, 13] was 225. The “Population Apoptotic (%)” value [2, 14] was 100%, the “Population Fragmented Nuclei (%)” value [2, 14] was 59% and the “Population Healthy Nuclei (%)” value [2, 14] was 38%. The “Population Hoechst High Intensity Objects (%)” value [2, 14] was 48%, the “Population Membrane Permeable-Phenotype (%)” value [2, 14] was 5% and the “Population Mitochondria Different-Phenotype (%)” value [2, 14] was 0%. For the same compound, the “Population Mitotic Cells (%)” value [2, 14] was 0%, the “Population Normal (%)” value [2, 14] was 51% and the “Population Pyknosed Nuclei (%)” value [2, 14] was 2%. For the same compound, the “Population Tubulin-Different-Phenotype (%)” value [2, 14] was 11%, the “Total Cell Count” value [2, 14] was 92 and the “Population Apoptotic (%)” value [2, 15] was 75%. For the same compound, the “Population Fragmented Nuclei (%)” value [2, 15] was 35%, the “Population Healthy Nuclei (%)” value [2, 15] was 55% and the “Population Hoechst High Intensity Objects (%)” value [2, 15] was 36%. The “Population Membrane Permeable-Phenotype (%)” value [2, 15] was 1%, the “Population Mitochondria Different-Phenotype (%)” value [2, 15] was 21% and the “Population Mitotic Cells (%)” value [2, 15] was 25%. The “Population Normal (%)” value [2, 15] was 63%, the “Population Pyknosed Nuclei (%)” value [2, 15] was 10% and the “Population Tubulin-Different-Phenotype (%)” value [2, 15] was 21%. The “Total Cell Count” value [2, 15] was 376, the “Population Apoptotic (%)” value [2, 16] was 100% and the “Population Fragmented Nuclei (%)” value [2, 16] was 57%. For the same compound, the “Population Healthy Nuclei (%)” value [2, 16] was 28%, the “Population Hoechst High Intensity Objects (%)” value [2, 16] was 35% and the “Population Membrane Permeable-Phenotype (%)” value [2, 16] was 0%. For the same compound, the “Population Mitochondria Different-Phenotype (%)” value [2, 16] was 35%, the “Population Mitotic Cells (%)” value [2, 16] was 0% and the “Population Normal (%)” value [2, 16] was 64%. The “Population Pyknosed Nuclei (%)” value [2, 16] was 14%, the “Population Tubulin-Different-Phenotype (%)” value [2, 16] was 57% and the “Total Cell Count” value [2, 16] was 76. For the same compound, the “Growth Rate” value [3, 4] was 1, the “Growth Rate” value [3, 5] was 0 and the “Growth Rate” value [3, 6] was 0. The “Growth Rate” value [3, 7] was 0 and the “Growth Rate” value [3, 8] was 0.
